Calls of active or inactive are those of the source. The calls are words filed in the database; no cut-off is given here.
Key:
[1] = Elimination half life in Sprague-Dawley rat at 15 nmol/kg, sc by LC-MS/MS analysis; assay type: ADME, organism-based; settings: in vivo, read-out: beta t1/2 (converted)
[2] = target: Glucagon-like peptide 1 receptor (Homo sapiens, UniProt P43220); test: Activation of human GLP-1 receptor overexpressed in HEK293 cells assessed as cAMP accumulation after 20 mins by HTRF assay; assay type: functional, cell-based
[3] = Half life in Sprague-Dawley rat plasma at 1000 ng/mL by LC-MS/MS analysis; assay type: ADME, cell-free
Rattus norvegicus [4] = test: Anticoagulant activity in Sprague-Dawley rat assessed as prothombin time at 150 nmol/kg, iv administered for 6 days measured on day 7 by coagulometric analysis (reference value: 13.5 +/- 0.32 secs); assay type: functional
Rattus norvegicus [5] = test: Anticoagulant activity in Sprague-Dawley rat assessed as activated […] time at 150 nmol/kg, iv administered for 6 days measured on day 7 by coagulometric analysis (reference value: 26.5 +/- 0.81 secs); assay type: functional
Rattus norvegicus [6] = test: Anticoagulant activity in Sprague-Dawley rat assessed as thombin time at 25 nmol/kg, iv administered for 6 days measured on day 7 by coagulometric analysis (reference value: 19.38 +/- 0.72 secs); assay type: functional
Rattus norvegicus [7] = test: Antidiabetic activity in Sprague-Dawley rat assessed as reduction of plasma glucose level at 25 nmol/kg, ip administered 0.5 hrs prior to glucose challenge measured at 15 to 60 mins by OGTT; assay type: functional, organism-based
Rattus norvegicus [8] = test: Antidiabetic activity in Sprague-Dawley rat assessed as increase of plasma insulin level at 25 nmol/kg, ip administered 0.5 hrs prior to glucose challenge measured at 15 mins by ELISA; assay type: functional
Rattus norvegicus [9] = test: Antidiabetic activity in Sprague-Dawley rat assessed as increase of plasma insulin level at 25 nmol/kg, ip administered 0.5 hrs prior to glucose challenge measured at 45 mins by ELISA; assay type: functional
Mus musculus [10] = test: Hypoglycemic activity in C57BL/6J-m+/+Leprdb (db/db) mouse assessed as reduction of plasma glucose level at 25 nmol/kg, ip administered 0.5 hrs prior to glucose challenge measured after 18 to 21 hrs by IPGTT (reference value: >30 mM); assay type: functional
Rattus norvegicus [11] = test: Anticoagulant activity in Sprague-Dawley rat assessed as prothombin time at 25 nmol/kg, iv administered for 6 days measured on day 7 by coagulometric analysis (reference value: 13.5 +/- 0.32 secs); assay type: functional
Mus musculus [12] = test: Hypoglycemic activity in C57BL/6J-m+/+Leprdb (db/db) mouse assessed as reduction of plasma glucose level at 25 nmol/kg, ip administered 0.5 hrs prior to glucose challenge measured at 21.5 to 24 hrs by IPGTT; assay type: functional, organism-based
Mus musculus [13] = test: Hypoglycemic activity in C57BL/6J-m+/+Leprdb (db/db) mouse assessed as reduction of plasma glucose level at 25 nmol/kg, ip administered 0.5 hrs prior to glucose challenge measured up to 17 hrs by IPGTT (reference value: >30 mM); assay type: functional
Mus musculus [14] = test: Hypoglycemic activity in C57BL/6J-m+/+Leprdb (db/db) mouse assessed as reduction of plasma glucose level at 25 nmol/kg, ip administered 0.5 hrs prior to glucose challenge measured at 21.5 hrs by IPGTT (reference value: >30 mM); assay type: functional
Mus musculus [15] = test: Hypoglycemic activity in C57BL/6J-m+/+Leprdb (db/db) mouse assessed as time required to reduce plasma glucose level below 8.35 mM at 150 nmol/kg, ip administered for 0.5 hrs; assay type: functional
Procedure, shortened: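 Non-fasted male db/db mice (7 weeks, free access to food and water) got a single ip injection (25 or 150 nmol/kg) or saline. Glucose AUC0−48h and the time for glucose to return below 8.35 mM were derived. Mean ± SD, n = 6.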

[16] = Tmax in Sprague-Dawley rat at 15 nmol/kg, sc by LC-MS/MS analysis; assay type: ADME, organism-based; settings: in vivo
Rattus norvegicus [17] = test: Anticoagulant activity in Sprague-Dawley rat assessed as thombin time at 150 nmol/kg, iv administered for 6 days measured on day 7 by coagulometric analysis (reference value: 19.38 +/- 0.72 secs); assay type: functional
Rattus norvegicus [18] = test: Antidiabetic activity in Sprague-Dawley rat assessed as reduction of plasma glucose level at 25 nmol/kg, ip administered 0.5 hrs prior to glucose challenge by OGTT (reference value: 13.32 +/- 1.84 mM); assay type: functional
[19] = Cmax in Sprague-Dawley rat at 15 nmol/kg, sc by LC-MS/MS analysis; assay type: ADME, organism-based; parameters: dose 15 nmol/kg, route subcutaneous; settings: in vivo
[20] = Mean residence time in Sprague-Dawley rat at 15 nmol/kg, sc by LC-MS/MS analysis; assay type: ADME, organism-based; settings: in vivo
Mus musculus [21] = test: Hypoglycemic activity in C57BL/6J-m+/+Leprdb (db/db) mouse assessed as time required to reduce plasma glucose level below 8.35 mM at 25 nmol/kg, ip administered for 0.5 hrs; assay type: functional
Procedure, shortened: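 Non-fasted male db/db mice (7 weeks, free access to food and water) got a single ip injection (25 or 150 nmol/kg) or saline. Mean ± SD, n = 6.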

Rattus norvegicus [22] = test: AUC (0 to infinity) in Sprague-Dawley rat at 15 nmol/kg, sc by LC-MS/MS analysis; assay type: ADME, organism-based, Plasma; parameters: dose 15 nmol/kg, route subcutaneous, time infinity; settings: in vivo
Rattus norvegicus [23] = test: Anticoagulant activity in Sprague-Dawley rat assessed as activated […] time at 25 nmol/kg, iv administered for 6 days measured on day 7 by coagulometric analysis (reference value: 26.5 +/- 0.81 secs); assay type: functional
albumin = albumin (Homo sapiens, UniProt P02768); test: Binding affinity to human serum albumin at 100 ug/mL after 3 hrs relative to control; assay type: ADME; settings: read-out: PB (converted)
Procedure, shortened: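 Peptide at 100 μg/mL in PBS (50 μL) was incubated with HSA-conjugated Sepharose resin for 3 h at 25 °C, then centrifuged (1000 rpm, 10 min). Unbound peptide in the supernatant was quantified by micro BCA assay. Nonspecific adsorption was corrected with NHS-inactivated, albumin-free resin.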

Rattus norvegicus [24] = test: Antidiabetic activity in Sprague-Dawley rat assessed as increase of plasma insulin level at 25 nmol/kg, ip administered 0.5 hrs prior to glucose challenge measured for 120 mins by ELISA; assay type: functional, organism-based
Procedure, shortened: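 SD rats (200−250 g, n = 6/group) were fasted 12 h and given compound ip (25 nmol/kg) or saline 0.5 h before oral glucose (10 g/kg). Tail-vein blood glucose was read with a meter at −30, 0, 15, 30, 45, 60, 90, 120 and 180 min. Insulin was measured by rat insulin ELISA. Mean ± SD.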

Chain of albumin (P02768 whole entry): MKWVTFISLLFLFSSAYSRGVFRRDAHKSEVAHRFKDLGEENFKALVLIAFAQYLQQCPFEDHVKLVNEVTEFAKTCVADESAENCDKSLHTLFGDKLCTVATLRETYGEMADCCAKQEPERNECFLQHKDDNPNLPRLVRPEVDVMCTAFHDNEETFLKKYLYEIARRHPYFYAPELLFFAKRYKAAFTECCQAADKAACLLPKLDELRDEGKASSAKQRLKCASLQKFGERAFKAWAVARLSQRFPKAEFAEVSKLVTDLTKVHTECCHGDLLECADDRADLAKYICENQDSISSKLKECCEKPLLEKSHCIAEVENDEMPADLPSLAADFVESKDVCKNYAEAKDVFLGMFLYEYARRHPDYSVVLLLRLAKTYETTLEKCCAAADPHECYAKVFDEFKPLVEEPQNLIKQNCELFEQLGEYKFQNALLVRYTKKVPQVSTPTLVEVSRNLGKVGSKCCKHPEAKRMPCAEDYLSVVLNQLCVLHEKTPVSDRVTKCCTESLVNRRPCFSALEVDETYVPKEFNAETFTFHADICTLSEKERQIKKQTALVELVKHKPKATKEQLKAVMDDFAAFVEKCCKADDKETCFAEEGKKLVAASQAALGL
Chain of Glucagon-like peptide 1 receptor (P43220 whole entry): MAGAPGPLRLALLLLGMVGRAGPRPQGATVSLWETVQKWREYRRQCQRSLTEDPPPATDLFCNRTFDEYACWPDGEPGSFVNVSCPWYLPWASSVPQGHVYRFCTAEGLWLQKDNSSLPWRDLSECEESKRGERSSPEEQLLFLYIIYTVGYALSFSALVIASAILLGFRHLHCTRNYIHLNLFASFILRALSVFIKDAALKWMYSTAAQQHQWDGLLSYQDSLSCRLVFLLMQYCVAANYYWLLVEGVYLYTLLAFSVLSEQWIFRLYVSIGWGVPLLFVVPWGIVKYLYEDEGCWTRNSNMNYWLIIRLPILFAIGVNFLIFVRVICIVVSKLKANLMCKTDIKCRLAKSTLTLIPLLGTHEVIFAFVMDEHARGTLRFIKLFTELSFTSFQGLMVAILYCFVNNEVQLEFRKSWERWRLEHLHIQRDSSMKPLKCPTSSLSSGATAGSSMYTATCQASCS

| half-life [1] | EC50 [2] | half-life at 1000 ng/mL [3] | Tmax [16] | Cmax [19] | MRT [20] | AUC (Rattus norvegicus [22]) | fraction unbound at 3 h, 100 ug/mL (albumin) | SMILES | Activity (Rattus norvegicus [7]) | Activity (Rattus norvegicus [8]) | Activity (Rattus norvegicus [9]) | Activity (Rattus norvegicus [18]) | Time (Mus musculus [21]) | Activity (Rattus norvegicus [24]) | other results |
| --- | --- | --- | --- | --- | --- | --- | --- | --- | --- | --- | --- | --- | --- | --- | --- |
| 18.8 h | 0.0242 nM | 55.8 h | 1.3 h | 907 ng/mL | 29.8 h | 36800 ng·h/mL | 0.06 | CC[C@H](C)[C@H](NC(=O)[C@H](Cc1ccccc1)NC(=O)[C@H](CCC(=O)O)NC(=O)[C@H](CCCCN)NC(=O)[C@H](C)NC(=O)[C@H](C)NC(=O)[C@H](CCC(N)=O)NC(=O)CNC(=O)[C@H](CCC(=O)O)NC(=O)[C@H](CC(C)C)NC(=O)[C@H](Cc1ccc(O)cc1)NC(=O)[C@H](CO)NC(=O)[C@H](CO)NC(=O)[C@@H](NC(=O)[C@H](CC(=O)O)NC(=O)[C@H](CO)NC(=O)[C@@H](NC(=O)[C@H](Cc1ccccc1)NC(=O)[C@@H](NC(=O)CNC(=O)[C@H](CCC(=O)O)NC(=O)CNC(=O)[C@@H](N)Cc1cnc[nH]1)[C@@H](C)O)[C@@H](C)O)C(C)C)C(=O)N[C@@H](C)C(=O)N[C@@H](Cc1c[nH]c2ccccc12)C(=O)N[C@@H](CC(C)C)C(=O)N[C@H](C(=O)N[C@@H](CCCCN)C(=O)NCC(=O)N[C@@H](CCCNC(=N)N)C(=O)N[C@@H](CSC1CC(=O)N(CCCCCCCCCCCC(=O)Nc2ccc(C(c3c(O)c4ccccc4oc3=O)c3c(O)c4ccccc4oc3=O)cc2)C1=O)C(N)=O)C(C)C (some centres undefined) | Active | 1052.22 pM | 524.26 pM | 7.8 mM | 22.5 h | Active | PT (Rattus norvegicus [4]): 13.53 s; APTT (Rattus norvegicus [5]): 26.48 s; TT (Rattus norvegicus [6]): 19.4 s; Activity (Mus musculus [10]): <16 mM; PT (Rattus norvegicus [11]): 13.39 s; Activity (Mus musculus [12]): Active; Activity (Mus musculus [13]): <12 mM; Activity (Mus musculus [14]): 16.25 mM; Time (Mus musculus [15]): 30.4 h; TT (Rattus norvegicus [17]): 19.8 s; APTT (Rattus norvegicus [23]): 26.76 s |
| 12.5 h |  | 17.1 h | 1.51 h | 902 ng/mL | 18.3 h | 18100 ng·h/mL | 0.087 | CCCCCCCCCCCCCCCC(=O)N[C@@H](CCC(=O)NCCCC[C@H](NC(=O)[C@H](C)NC(=O)[C@H](C)NC(=O)[C@H](CCC(N)=O)NC(=O)CNC(=O)[C@H](CCC(=O)O)NC(=O)[C@H](CC(C)C)NC(=O)[C@H](Cc1ccc(O)cc1)NC(=O)[C@H](CO)NC(=O)[C@H](CO)NC(=O)[C@@H](NC(=O)[C@H](CC(=O)O)NC(=O)[C@H](CO)NC(=O)[C@@H](NC(=O)[C@H](Cc1ccccc1)NC(=O)[C@@H](NC(=O)CNC(=O)[C@H](CCC(=O)O)NC(=O)[C@H](C)NC(=O)[C@@H](N)Cc1cnc[nH]1)[C@@H](C)O)[C@@H](C)O)C(C)C)C(=O)N[C@@H](CCC(=O)O)C(=O)N[C@@H](Cc1ccccc1)C(=O)N[C@H](C(=O)N[C@@H](C)C(=O)N[C@@H](Cc1c[nH]c2ccccc12)C(=O)N[C@@H](CC(C)C)C(=O)N[C@H](C(=O)N[C@@H](CCCNC(=N)N)C(=O)NCC(=O)N[C@@H](CCCNC(=N)N)C(=O)NCC(=O)O)C(C)C)[C@@H](C)CC)C(=O)O [LIRAGLUTIDE] | Active | 992.08 pM | 425.34 pM | 8.3 mM | 19 h | Active |  |
|  | 0.0064 nM | 1.1 h |  |  |  |  | 0.922 | CC[C@H](C)[C@H](NC(=O)[C@H](Cc1ccccc1)NC(=O)[C@H](CCC(=O)O)NC(=O)[C@H](CCCCN)NC(=O)[C@H](C)NC(=O)[C@H](C)NC(=O)[C@H](CCC(N)=O)NC(=O)CNC(=O)[C@H](CCC(=O)O)NC(=O)[C@H](CC(C)C)NC(=O)[C@H](Cc1ccc(O)cc1)NC(=O)[C@H](CO)NC(=O)[C@H](CS)NC(=O)[C@@H](NC(=O)[C@H](CC(=O)O)NC(=O)[C@H](CO)NC(=O)[C@@H](NC(=O)[C@H](Cc1ccccc1)NC(=O)[C@@H](NC(=O)CNC(=O)[C@H](CCC(=O)O)NC(=O)CNC(=O)[C@@H](N)Cc1cnc[nH]1)[C@@H](C)O)[C@@H](C)O)C(C)C)C(=O)N[C@@H](C)C(=O)N[C@@H](Cc1c[nH]c2ccccc12)C(=O)N[C@@H](CC(C)C)C(=O)N[C@H](C(=O)N[C@@H](CCCCN)C(=O)NCC(=O)N[C@@H](CCCNC(=N)N)C(N)=O)C(C)C |  |  |  |  |  |  |  |
|  | 0.0261 nM | 13.6 h |  |  |  |  | 0.31 | CC[C@H](C)[C@H](NC(=O)[C@H](Cc1ccccc1)NC(=O)[C@H](CCC(=O)O)NC(=O)[C@H](CCCCN)NC(=O)[C@H](C)NC(=O)[C@H](C)NC(=O)[C@H](CCC(N)=O)NC(=O)CNC(=O)[C@H](CCC(=O)O)NC(=O)[C@H](CC(C)C)NC(=O)[C@H](Cc1ccc(O)cc1)NC(=O)[C@H](CO)NC(=O)[C@H](CSC1CC(=O)N(CCC(=O)Nc2ccc(C(c3c(O)c4ccccc4oc3=O)c3c(O)c4ccccc4oc3=O)cc2)C1=O)NC(=O)[C@@H](NC(=O)[C@H](CC(=O)O)NC(=O)[C@H](CO)NC(=O)[C@@H](NC(=O)[C@H](Cc1ccccc1)NC(=O)[C@@H](NC(=O)CNC(=O)[C@H](CCC(=O)O)NC(=O)CNC(=O)[C@@H](N)Cc1cnc[nH]1)[C@@H](C)O)[C@@H](C)O)C(C)C)C(=O)N[C@@H](C)C(=O)N[C@@H](Cc1c[nH]c2ccccc12)C(=O)N[C@@H](CC(C)C)C(=O)N[C@H](C(=O)N[C@@H](CCCCN)C(=O)NCC(=O)N[C@@H](CCCNC(=N)N)C(N)=O)C(C)C (some centres undefined) |  |  |  |  |  |  |  |
